Measured values: ChEMBL document CHEMBL4414556, “Antiproliferative Acylated Glycerols from New Zealand Propolis” (2019)

Tests used:
Type in all cases: functional
[1] = system: DLD-1; assay: Antiproliferative activity against human DLD1 cells assessed as cell growth inhibition at 450 nM by MTT assay relative to control
Method in brief: (§1)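 Cells revived from cryostorage and cultured under supplier-recommended conditions with test or reference samples. Working solutions at 2 mg/mL solids in 15% EtOH/Hank's balanced saline. 5-Fluorouracil positive control at final well concentrations of 450, 150 and 50 nM. MTT viability read-out after incubation, expressed as percentage proliferation versus cells-only control; six replicates for test and control.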

[2] = system: NCI-N87; assay: Antiproliferative activity against human NCI-N87 cells assessed as cell growth inhibition at 450 nM by MTT assay relative to control; method in brief: as §1
[3] = system: KYSE-30; assay: Antiproliferative activity against human KYSE-30 cells assessed as cell growth inhibition at 450 nM by MTT assay relative to control; method in brief: as §1
[4] = system: DLD-1; assay: Antiproliferative activity against human DLD1 cells assessed as cell growth inhibition at 110 uM by MTT assay relative to control
Method in brief: (§2)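 Cells revived from cryostorage and grown under supplier-recommended conditions with test samples. Working solutions were made in 15% EtOH/Hank's balanced saline at 2 mg/mL solids. Final well concentrations were 110, 55 or 22 μM, and the 5-fluorouracil reference was run at 450, 150 and 50 nM. MTT viability read after incubation, expressed as % proliferation versus a cells-only control, with six replicates.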

[5] = system: NCI-N87; assay: Antiproliferative activity against human NCI-N87 cells assessed as cell growth inhibition at 110 uM by MTT assay relative to control; method in brief: as §2
[6] = system: KYSE-30; assay: Antiproliferative activity against human KYSE-30 cells assessed as cell growth inhibition at 110 uM by MTT assay relative to control; method in brief: as §2
[7] = system: NCI-N87; assay: Antiproliferative activity against human NCI-N87 cells assessed as cell growth inhibition at 22 uM by MTT assay relative to control; method in brief: as §2
[8] = system: DLD-1; assay: Antiproliferative activity against human DLD1 cells assessed as cell growth inhibition at 55 uM by MTT assay relative to control; method in brief: as §2
[9] = system: KYSE-30; assay: Antiproliferative activity against human KYSE-30 cells assessed as cell growth inhibition at 55 uM by MTT assay relative to control; method in brief: as §2
[10] = system: NCI-N87; assay: Antiproliferative activity against human NCI-N87 cells assessed as cell growth inhibition at 55 uM by MTT assay relative to control; method in brief: as §2
[11] = system: KYSE-30; assay: Antiproliferative activity against human KYSE-30 cells assessed as cell growth inhibition at 22 uM by MTT assay relative to control; method in brief: as §2

| SMILES | inhibition at 0.45 µM [1] [%] | inhibition at 0.45 µM [2] [%] | inhibition at 0.45 µM [3] [%] | inhibition at 110 µM [4] [%] | inhibition at 110 µM [5] [%] | inhibition at 110 µM [6] [%] | inhibition at 22 µM [7] [%] | inhibition at 55 µM [8] [%] | inhibition at 55 µM [9] [%] | inhibition at 55 µM [10] [%] | inhibition at 22 µM [11] [%] |
| --- | --- | --- | --- | --- | --- | --- | --- | --- | --- | --- | --- |
| O=c1[nH]cc(F)c(=O)[nH]1 [FLUOROURACIL] | 21 | 8 | 17 |  |  |  |  |  |  |  |  |
| CCCCCCCCCCCC[C@@H](O)CCCC[C@@H](O)CC(=O)OCC(O)CO (stereo not given in full) |  |  |  | 80 | 100 | 52 |  |  |  |  |  |
| CCCCCCCCCCCCCCCC(=O)OCC(O)CO (stereo not given) [GLYCEROL MONOPALMITATE] |  |  |  | 72 | 100 | 75 |  |  |  |  |  |
| CCCCCCCCCCCC[C@@H](O)CCCC[C@@H](O)CC(=O)OCC(O)COC(C)=O (stereo not given in full) |  |  |  | 94 | 100 | 52 | 39 | 13 | 50 | 86 | 9 |
| CCCCCCCCCCCCC[C@@H](O)CCCC[C@@H](O)CC(=O)OCC(O)COC(C)=O (stereo not given in full) |  |  |  | 91 | 100 | 29 |  |  |  |  |  |
